Sampled rows, rich in hits. Any-hit rate of the full collection: about 12%.
Arbovirus inh: arbovirus infection inhibition; inhibition, % at 10 µM; 200,000 tested, 0.37% active; arbovirus infection cell-based antiviral screen; AID 1251; in the data active = inhibition above about 30%
Rad51 HR inh: Rad51 (human) homologous recombination inhibition | 200,000 tested, 0.085% active | inhibition, % at 10 µM | Q06609 | hRad51 DNA strand exchange, fluorescence dequenching;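 active = inhibition above 40% at the single screening dose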;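 note: 0% = DMSO control wells and 100% = blanks with heterologous ssDNA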
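Material: Human Rad51 nucleoprotein filaments preassembled on unlabelled ssDNA | Also added: Labelled 47-mer dsDNA for strand exchange | Dosing: Single dose, 10 µM final compound | Schedule: 30-min compound preincubation and 15-min exchange, both room temperature | Technique: Fluorescence dequenching at 485/520 nm | Measure: Percent inhibition relative to plate controls and blanks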
L major viab: inhibitors of Leishmania major promastigote growth. Leishmania major promastigotes, resazurin fluorescence viability. inhibition, % at 10 µM. 200,000 tested, 9% active;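 note: promastigotes grown with compound for 44 hours at 28 °C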
CHOP inh: inhibitors of CHOP induction in ER stress response | CHO-K1 CHOP-promoter luciferase, tunicamycin-induced, 15-18 h | AID 2732 | 220,000 tested, 3.8% active | inhibition, % at 10 µM;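 active = compounds that reduced the stress-induced luciferase reporter signal by more than about 70% of percent inhibition, limit read from the data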;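 note: 0% = tunicamycin plus vehicle and 100% = wells without tunicamycin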
PKD1 kinase inh: PKD1 (human) kinase inhibition | 200,000 tested, 0.056% active | Q15139 | AID 797 | PKD1 kinase fluorescence polarization assay | inhibition, % (no concentration beside the values)
Wee1 stabilizer: human Wee1 degradation inhibition, primary screen | P30291 | HeLa Luc-Wee1K328M stability, luciferase luminescence; 100% = proteasome inhibitor MG132 effect | reporter increase, % at 5 µM | 220,000 tested, 1.2% active;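 active = activation above the mean of all tested compounds plus 3 SD, set per screening run, cut at about 8.8% in these data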;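 note: cells exposed to compound for 20 h before luminescence read; 0% = DMSO alone and 100% = MG132 at 30 µM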
Target sequence (P30291 whole entry K328M): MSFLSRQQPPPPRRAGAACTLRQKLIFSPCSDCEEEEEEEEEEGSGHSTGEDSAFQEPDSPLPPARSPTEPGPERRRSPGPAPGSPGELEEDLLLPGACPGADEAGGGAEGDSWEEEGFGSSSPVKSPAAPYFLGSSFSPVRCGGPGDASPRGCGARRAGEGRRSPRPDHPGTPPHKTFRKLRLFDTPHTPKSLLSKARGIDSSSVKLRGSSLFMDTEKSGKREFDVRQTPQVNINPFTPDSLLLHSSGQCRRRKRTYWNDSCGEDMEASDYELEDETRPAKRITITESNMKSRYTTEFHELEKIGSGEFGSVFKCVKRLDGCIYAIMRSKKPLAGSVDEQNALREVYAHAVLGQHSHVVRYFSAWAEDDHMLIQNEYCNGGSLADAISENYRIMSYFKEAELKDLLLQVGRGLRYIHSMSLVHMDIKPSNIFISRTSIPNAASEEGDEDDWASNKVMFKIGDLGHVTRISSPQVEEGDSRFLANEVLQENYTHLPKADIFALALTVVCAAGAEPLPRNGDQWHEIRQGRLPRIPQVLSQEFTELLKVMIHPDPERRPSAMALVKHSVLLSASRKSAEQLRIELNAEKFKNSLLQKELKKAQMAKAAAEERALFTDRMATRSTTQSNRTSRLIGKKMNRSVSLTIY
Lmaj promast 1uM: L. major promastigote growth inhibition, 1 uM repeat. resazurin fluorescence, 48 h. AID 1258. shares compounds with L major viab. inhibition, % at 1 µM. 1,100 tested, 13% active;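 active = inhibition above about 50% in both repeat tests, limit read from the data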
Wee1 stab conf: confirmation of human Wee1 degradation inhibitors | shares compounds with Wee1 stabilizer | HeLa Luc-Wee1K328M degradation, luminescence; vehicle 0%, proteasome-blocked wells 100% | activation, % at 5 µM | 1,100 tested, 4% active | AID 1410; in the data active = activation above about 8.9%
CHOP confirm: confirmation of CHOP induction inhibitors. shares compounds with CHOP inh. CHO-CHOP promoter luciferase reporter, tunicamycin-induced, luminescence. inhibition, % at 10 µM. 2,100 tested, 45% active. AID 504437;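 active = mean of three repeat readings of reporter signal inhibition above a set limit, cut at about 70% in these data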;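 note: 0% = tunicamycin plus vehicle and 100% = wells lacking tunicamycin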
* marks the source's active call; other numbers are inactive results. Cut-off read from the data, not from the text of the source, unless noted: active = inhibition above about 50%; inactive = the rest.

`Cc1cccc(N2C(=O)NC(=O)/C(=C\C=C\c3ccco3)C2=O)c1` gave Rad51 HR inh -1, CHOP inh 18 and Wee1 stabilizer 2.
Screening Cc1cccn2c(=O)c3c(nc12)N1CCCCCC1C1(C3)C(=O)N(C)C(=O)N(C)C1=O (centres undefined) returned Rad51 HR inh -6, CHOP inh 4 and Wee1 stabilizer -2.
`CC(C)N1C(=O)CC2(CC[N+](C)(CCOC(=O)C(O)(c3ccccc3)c3ccccc3)CC2)C1=O` (centres undefined) gave Arbovirus inh 0, Rad51 HR inh 8, L major viab 93*, CHOP inh 19, PKD1 kinase inh 8, Wee1 stabilizer 2 and Lmaj promast 1uM -3.
Screening COc1ccc(NC2=NC(C)(C)CS2)cc1 returned Arbovirus inh 3, Rad51 HR inh -34, L major viab 12, CHOP inh 1, PKD1 kinase inh -8, Wee1 stabilizer 16* and Wee1 stab conf 2.
For Cc1nonc1OCCNCCNc1ccc([N+](=O)[O-])c2cccnc12 the results were Arbovirus inh 0, Rad51 HR inh 3, L major viab 17, CHOP inh 32, PKD1 kinase inh -2 and Wee1 stabilizer 4.
CN1CCN(c2c(F)cc([N+](=O)[O-])c(N)c2Br)CC1 was read as Arbovirus inh 2, Rad51 HR inh 6, L major viab 11, CHOP inh 13, PKD1 kinase inh -9 and Wee1 stabilizer 1.
`Nc1ccc2c(c1)oc1ccccc12` gave Arbovirus inh -5, Rad51 HR inh -6, L major viab -6, CHOP inh 9, PKD1 kinase inh -15 and Wee1 stabilizer -1.
C[C@H]1CC[C@@H]2[C@@H](C)[C@H]3[C@H](C[C@H]4[C@@H]5CC=C6C[C@@H](O[C@@H]7O[C@H](CO)[C@H](O)[C@H](O[C@@H]8O[C@H](CO)[C@@H](O)[C@H](O)[C@H]8O)[C@H]7O[C@@H]7O[C@@H](C)[C@H](O)[C@@H](O)[C@H]7O)CC[C@]6(C)[C@H]5CC[C@]34C)N2C1 was read as Arbovirus inh -36, Rad51 HR inh -14, L major viab 47, CHOP inh 106*, PKD1 kinase inh -2, Wee1 stabilizer 9 and CHOP confirm -62.
Screening CCOC(=O)c1c(C)n(Cc2ccco2)c2c1cc(O)c1ccccc12 returned Arbovirus inh 7, Rad51 HR inh 5, L major viab -3, CHOP inh 101*, PKD1 kinase inh -10, Wee1 stabilizer 0 and CHOP confirm -49.
Screening Cc1ccc(N2C(=O)NC(=O)/C(=C\C=C\c3ccco3)C2=O)cc1 returned CHOP inh 106*, Wee1 stabilizer -2 and CHOP confirm 132*.
COc1ccc(C(=O)O/N=C(/C(N)=O)P(=O)(OC(C)C)OC(C)C)cc1 was read as Rad51 HR inh 4, CHOP inh -42 and Wee1 stabilizer -1.
For COC(=O)C(O)(c1c(C)[nH]c2ccccc12)C(F)(F)F (centres undefined) the results were Arbovirus inh 5, Rad51 HR inh 3, L major viab -3, CHOP inh 15, PKD1 kinase inh -8 and Wee1 stabilizer 4.
`O=c1[nH]c(CN2CCNCC2)nc2ccccc12` gave Arbovirus inh 4, Rad51 HR inh 1, L major viab 0, CHOP inh 98*, PKD1 kinase inh -4, Wee1 stabilizer 5 and CHOP confirm -84.
`CCCCC(=O)N/N=C/c1c(O)n(CCc2ccccc2)c(=O)[nH]c1=O` gave Rad51 HR inh 18, CHOP inh 61, Wee1 stabilizer 21* and Wee1 stab conf 2.
O=C(COc1ccc(Br)cc1)N1CCN(Cc2c[nH]c3ccccc23)CC1 was read as Arbovirus inh -4, L major viab 13, CHOP inh -177, PKD1 kinase inh 4 and Wee1 stabilizer 1.
Screening CN1/C(=C\C=C\C2=[N+](C)c3ccc4ccccc4c3C2(C)C)C(C)(C)c2ccccc21 returned Arbovirus inh -30, Rad51 HR inh 36, L major viab 98*, CHOP inh 108*, PKD1 kinase inh 20, Wee1 stabilizer -4, Lmaj promast 1uM 101* and CHOP confirm 125*.
For CCn1cc(CN2CCCC(C(=O)c3sccc3C)C2)cn1 (centres undefined) the results were Arbovirus inh -3, Rad51 HR inh -15, L major viab 54*, CHOP inh 1, PKD1 kinase inh 2, Wee1 stabilizer 11* and Wee1 stab conf 1.
`Cc1cc(C=C2C(=O)NC(=O)NC2=O)c(C)n1-c1cccnc1` gave CHOP inh 3 and Wee1 stabilizer 0.
`O=c1[nH]c(=S)n(C2CC2)c(O)c1C=Nc1ccc2c(c1)OCO2` gave Rad51 HR inh -5, CHOP inh -29 and Wee1 stabilizer 6.
Clc1ccc(CSC(Cn2ccnc2)c2ccc(Cl)cc2Cl)cc1 (centres undefined) was read as Arbovirus inh -44, Rad51 HR inh -1, L major viab 99*, CHOP inh 108*, PKD1 kinase inh -6, Wee1 stabilizer -2 and CHOP confirm 49.
`CN1C(=O)/C(=C\c2ccc(N3CCCCCC3)cc2)C(=O)NC1=S` gave Rad51 HR inh -20, CHOP inh 10 and Wee1 stabilizer 0.
`CC(=O)Nc1nnc(CCN(CCc2nnc(NC(C)=O)s2)[N+](=O)[O-])s1` gave Rad51 HR inh 19, CHOP inh -4 and Wee1 stabilizer -1.
For CC1(C)C[C@H]2C=C(C=O)[C@]3(C=O)C[C@]3(C)[C@H]2C1 the results were Arbovirus inh -36, Rad51 HR inh 3, L major viab 84*, CHOP inh 109*, PKD1 kinase inh -4, Wee1 stabilizer -1, Lmaj promast 1uM -8 and CHOP confirm 128*.
For O=C1NC(=O)N(c2ccccc2)C(=O)/C1=C/C=C/c1ccco1 the results were Rad51 HR inh -25, CHOP inh -15 and Wee1 stabilizer 0.
For COC(=O)C1=C(c2cc3ccccc3o2)C[C@@H]2CC[C@H]1N2C(=O)NC(C)C the results were Rad51 HR inh -1.
For O=c1[nH]c2ccccc2n1C1CCN(CCCC(c2ccc(F)cc2)c2ccc(F)cc2)CC1 the results were Arbovirus inh -44, Rad51 HR inh -7, L major viab 83*, CHOP inh 0, PKD1 kinase inh -4, Wee1 stabilizer -1, Lmaj promast 1uM 9 and CHOP confirm 117*.

Screening results as filed in PubChem BioAssay.
